Measured values: PMC2646257 (Journal of medicinal chemistry, 2009)
“And” between values parts separate entries of the source, which are not always exact repeats. Equal values may be shown once. Read-outs that look alike come from different tables or passages of the source.

Legend:
[1] = mouse; cited from earlier work
[2] = Plasma free fraction, monkey; format: in vitro ADME; settings: two monkeys, one value each (n = 9 and n = 3)
How it was run: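 Radioligand was added to plasma and placed on a centrifugal ultrafiltration unit. The unit was spun at 5000g, and all filter-unit components were counted for radioactivity to derive free fraction.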

[3] = Stability in sodium phosphate buffer; format: physicochemical; settings: sodium phosphate buffer (0.15 M, pH 7.4), room temperature
How it was run: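 Radioligand was incubated in 0.15 M sodium phosphate buffer, pH 7.4, at room temperature for 2 h and analysed by HPLC.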

[4] = system: PBR; assay: PET imaging in monkeys; format: in vivo, rhesus monkey; settings: monkey
How it was run: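 Male rhesus monkeys (11–15 kg) received an i.v. bolus of radioligand (2.76–5.80 mCi; 0.068–0.276 μg/kg) and were scanned up to 300 min. In pre-block, PBR ligand (3 mg/kg i.v.) was given 24 min before radioligand and imaging ran 120 min. In displacement, one monkey received 1.28 mCi, then 3 mg/kg i.v. at 60 min, with 240 min scanning. Uptake was given as %SUV. Images were co-registered with T1 1.5-T MRI.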

[5] = Stability to rat brain homogenate in vitro; format: in vitro ADME; settings: 37 °C, up to 60 min
How it was run: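 Excised rat brain (1.70 g) was homogenized in 3 mL saline, spiked with 5 μCi radioligand and incubated at 37 °C. Aliquots (n = 6) were taken periodically up to 60 min into acetonitrile, centrifuged and analysed by radio-HPLC for % parent and radiometabolites. A second brain, homogenized in saline/acetonitrile before spiking, served as reference.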

[6] = Emergence of radiometabolites in monkey plasma in vivo; parameters: species or system rhesus monkey
How it was run: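 Three male rhesus monkeys (11–15 kg) received i.v. bolus radioligand during four PET scans: three baseline and one pre-block (PBR ligand 3 mg/kg i.v., 24 min before). Arterial blood was drawn periodically from the femoral artery into heparin tubes and centrifuged. Plasma (1 mL) was mixed with acetonitrile (1.5 mL) and centrifuged. Supernatant was analysed by radio-HPLC for % parent and radiometabolites. Plasma concentration was expressed as %SUV.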

[7] = Emergence of radiometabolites in rat plasma, brain and urine in vivo
How it was run: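 Four rats (277–623 g) were kept under 1.5% isoflurane in oxygen at 37 °C. Two received NCA radioligand i.v. (0.812 or 1.32 mCi; >1.39 Ci/μmol) and were killed at 30 or 95 min. Two received carrier-added radioligand (0.86 or 0.89 mCi; ~0.13 Ci/μmol; saline with 10% ethanol, 5% Tween 80), had 5 mL saline i.p. 30 min before, and were killed at 60 min with urine collected. Plasma was deproteinized. Brain was homogenized on ice in saline/acetonitrile plus water and centrifuged. Analysis was by radio-HPLC.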

[8] = Radiochemical stability of formulated radioligand; format: physicochemical; settings: formulated [^18F]9
[9] = format: in vitro ADME, rat; settings: 30 min
[10] = LC-MS-MS search for metabolites in rat brain, urine and plasma in vivo
How it was run: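 Three rats under 1.5% isoflurane received non-radioactive test compound (2.26 ± 0.76 mg) via the penile vein over 9 min, in 0.9 mL saline with 10% ethanol and Cremophor EL or Tween 80. Urethras were clamped; saline 0.1 mL was given i.v. every 30 min. Blood and urine were taken at 60 or 115 min. Brain was homogenized twice in acetonitrile/water and spun at 10,000g for 10 min. Plasma was deproteinized with acetonitrile. Samples were stored at −70 °C and analysed by LC-MS-MS.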

[11] = system: PBR; settings: cited from earlier work
[12] = two rats, carrier-added, 60 min

Structure (SMILES): COc1ccc(OC[18F])c(CN(C(C)=O)c2cc(F)ccc2Oc2ccccc2)c1 [[^18F]4]
- defluorination [1]: rapidly defluorinated

Structure (SMILES): COc1ccc(OC)c(CN(C(=O)C[18F])c2ccccc2Oc2ccccc2)c1 [[^18F]9, [^18F]N-fluoroacetyl-N-(2,5-dimethoxybenzyl)-2-phenoxyaniline]
- plasma free fraction (fP) [2]: 3.5 ± 0.2% and 1.34 ± 0.1%
- time stable in buffer [3]: > 2 h
- defluorination (uptake of radioactivity into skull) ([4]; PET images 60-120 min): does not defluorinate significantly
- maximal brain uptake ([4]; choroid plexus of fourth ventricle, baseline, n = 4): 371 ± 89 % SUV
- proportion of brain radioactivity displaced ([4]; choroid plexus, 1 (3 mg/kg i.v.) given 60 min after [^18F]9): up to 90%
- unchanged radioligand after incubation [5]: > 99.2%
- time for radiometabolite to reach half of plasma radioactivity ([6]; baseline, the one monkey also studied with pre-block): 24 min
- minor radiometabolite, share of total plasma radioactivity ([6]; monkey plasma, all samples except one): ≤ 4%
- peak plasma concentration of unchanged [^18F]9, pre-block versus baseline ([6]; monkey, %SUV, same monkey): ~18 fold
- time at which plasma is composed equally of radiometabolite and [^18F]9 ([6]; monkey, baseline experiments, n = 3): 31.1 ± 14.7 min
- time at which plasma is composed equally of radiometabolite and [^18F]9 ([6]; monkey, pre-block with 1 (3 mg/kg i.v.), 3 mg/kg): 4.0 min and 4 min
- minor radiometabolite, share of total plasma radioactivity ([6]; one monkey, one plasma sample at 60 min after injection): 8%
- [^18F]9 as share of plasma radioactivity ([7]; rat, NCA, mass dose 0.85 μg/kg, 30 min, n = 2): 12.5%
- minor radiometabolite, share of total radioactivity ([7]; second rat, NCA, mass dose 3.78 μg/kg): < 5%
- minor radiometabolite, share of brain radioactivity [7, 12]: < 5%
- minor radiometabolite, share of plasma radioactivity [7, 12]: < 3%
- minor radiometabolite, share of urine radioactivity [7, 12]: 9.9 ± 2.2%
- time radiochemically stable [8]: at least 4 h

Structure (SMILES): O=C(C[18F])Nc1ccccc1Oc1ccccc1 [[^18F]11, [^18F]2-fluoro-N-(2-phenoxyphenyl)acetamide]
- conversion into polar radiometabolite(s) ([9]; rat brain homogenate): > 99.9%
- conversion into polar radiometabolite(s) ([9]; rat whole blood): > 99.9%

Structure (SMILES): COc1ccc(OC)c(CN(C(=O)CF)c2ccccc2Oc2ccccc2)c1 [compound 9, N-Fluoroacetyl-N-(2,5-dimethoxybenzyl)-2-phenoxyaniline]
- unchanged 9 in urine by LC-MS-MS [10]: not detected
- unchanged 9 in brain and plasma by LC-MS-MS ([10]; sampled at 115 min after administration): detected
- selectivity for PBR [11]: selective for PBR
